Data taken from ChEMBL document CHEMBL1155908, “Muscarinic receptor 1 agonist activity of novel N-arylthioureas substituted 3-morpholino arecoline derivatives in Alzheimer's presenile dementia models” (Bioorg Med Chem, 2008).
Active and inactive are the calls of the source. The rule behind the calls is not given here.

What was measured:
Cortex = assay: Stimulation of (1,4,5)-trisphosphate formation in Wistar rat cerebral cortex relative to basal; format: functional; parameters: concentration or dose not given beside the values
In short: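 Rat cerebral cortex slices were labelled with [3H]myoinositol, then stimulated with compound at 1–500 µmol/l. Basal IP3 was measured, and acetylcholine iodide served as the reference stimulus. [3H]IP3 formed was counted by liquid scintillation. Values are mean and SD of three experiments, each run in duplicate.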

Rattus norvegicus [1] = organism: Rattus norvegicus; assay: Reversal of scopolamine-induced memory loss in Wistar rat assessed as reduction of number of mistakes relative to control; format: functional
In short: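 Passive avoidance step-down task run on male Wistar rats, 200–250 g, n = 8, with scopolamine-induced memory loss. Mistakes were counted. The dose range tested was 0.05–0.2 mg/kg, and 0.1 mg/kg was used in the in vivo studies.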

[2] = molecular target: T1, Muscarinic acetylcholine receptor M1 (Rattus norvegicus, UniProt P08482); assay: Displacement of [3H]QNB from muscarinic M1 receptor Wistar rat cortex synaptosomal membrane
T1 sequence (P08482 whole entry): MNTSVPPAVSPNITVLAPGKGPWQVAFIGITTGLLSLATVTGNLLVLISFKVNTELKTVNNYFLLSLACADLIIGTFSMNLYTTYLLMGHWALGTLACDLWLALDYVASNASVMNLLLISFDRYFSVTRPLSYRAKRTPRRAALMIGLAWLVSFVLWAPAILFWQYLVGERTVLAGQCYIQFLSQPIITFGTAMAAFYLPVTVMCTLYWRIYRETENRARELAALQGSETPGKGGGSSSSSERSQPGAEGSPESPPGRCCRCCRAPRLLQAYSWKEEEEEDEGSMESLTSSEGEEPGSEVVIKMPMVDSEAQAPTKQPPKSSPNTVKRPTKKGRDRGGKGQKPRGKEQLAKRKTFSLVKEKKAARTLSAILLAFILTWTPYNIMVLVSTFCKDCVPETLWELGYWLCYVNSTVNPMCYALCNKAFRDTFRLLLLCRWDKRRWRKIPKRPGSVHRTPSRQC
In short: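 Male Wistar rat cortex synaptosomal membranes were prepared in Tris–HCl 50 mmol/L pH 7.4 with 0.32 mol/L sucrose, spun at 1000g then 32,000g at 4 °C, and resuspended in 50 mmol/L phosphate buffer pH 7.4 with MgCl2. Membrane protein was incubated with 0.2 nM [3H]QNB and displacer for 2 h at 37 °C, then GF/B filtered and counted by scintillation. IC50 and Ki were obtained by curve analysis.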

Rattus norvegicus [3] = organism: Rattus norvegicus; assay: Reversal of scopolamine-induced learning impairment and memory loss in Wistar rat on elevated plus maze assessed as transfer latency time on day 1 relative to control; format: functional
In short: (§1)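 Elevated plus maze, male Wistar rats. Scopolamine alone or with compound was given 30 min before a 90 s exploration, and saline 0.9% was given to controls. Transfer latency from the open-arm end to a closed arm was timed on day 1, then retested in the same animals on day 2. Mean ± SEM.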

Rattus norvegicus [4] = organism: Rattus norvegicus; assay: Effect on scopolamine-induced spartial working memory loss in Wistar rat on Y maze assessed as alteration behavior; format: functional
In short: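 Y maze, male Wistar rats, 200–250 g. Compound plus scopolamine was given 30 min before free exploration. Arm entries were recorded visually. Alternation was scored as successive entries into all three arms over overlapping triplets. Percent alternation = actual alternations / (total entries − 2) × 100.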

Rattus norvegicus [5] = organism: Rattus norvegicus; assay: Reversal of scopolamine-induced learning impairment and memory loss in Wistar rat on elevated plus maze assessed as transfer latency time on day 2 relative to control; format: functional; in short: as §1

IC50 [2] [µM]	Ki [2] [µM]	SMILES	Activity (Cortex) [%]	Activity (Rattus norvegicus [1])	Activity (Rattus norvegicus [3])	Activity (Rattus norvegicus [4]) [%]	Activity (Rattus norvegicus [5])
112	31	CN1CCC=C(C2CN(C(=S)Nc3ccc(Cl)cc3Cl)CCO2)C1 (centres undefined)	116	Active	–	–	–
362	98	COc1ccccc1NC(=S)N1CCOC(C2=CCCN(C)C2)C1 (centres undefined)	100	–	–	–	–
236	85	CN1CCC=C(C2CN(C(=S)Nc3cccc(Cl)c3)CCO2)C1 (centres undefined)	103	–	–	–	–
67	15	CN1CCC=C(C2CN(C(=S)Nc3ccccc3F)CCO2)C1 (centres undefined)	129	Active	–	58	–
153	49	CN1CCC=C(C2CN(C(=S)Nc3ccccc3)CCO2)C1 (centres undefined)	101	–	–	–	–
515	214	CN1CCC=C(C2CN(C(=S)Nc3ccccc3Cl)CCO2)C1 (centres undefined)	100	–	60 s	–	43 s

Continued, molecule first:

SMILES	IC50 [2] [µM]	Ki [2] [µM]	Activity (Cortex) [%]	Activity (Rattus norvegicus [1])	Activity (Rattus norvegicus [3])	Activity (Rattus norvegicus [4]) [%]	Activity (Rattus norvegicus [5])
CN1CCC=C(C2CN(C(=S)Nc3ccc(F)cc3)CCO2)C1 (centres undefined)	31	7	155	11	Active	61	Active
COc1cccc(NC(=S)N2CCOC(C3=CCCN(C)C3)C2)c1 (centres undefined)	120	41	106	Active	–	–	–
CC(=O)OCC[N+](C)(C)C [ACETYLCHOLINE]	–	–	268	–	–	–	–
COc1ccc(NC(=S)N2CCOC(C3=CCCN(C)C3)C2)cc1 (centres undefined)	15	4	178	10	Active	60	Active
CN1CCC=C(C2CN(C(=S)Nc3ccc(Cl)cc3)CCO2)C1 (centres undefined)	1.2	0.31	216	10	34 s	64	9 s
